Most compounds without a hit are left out; they make up all but 1.9% or so of the library.
Yeast superoxide – reduction of superoxide in aged yeast, primary screen, HTS; S. cerevisiae aged cells, superoxide DHE fluorescence; stronger effect = lower value; superoxide response (% of plate mean), % at 10 µM; 0.18% of 330,000 active; AID 2690, 2010;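 active = superoxide response under a set limit, about three screen SD below normal, cut at about 65% in these data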;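 note: yeast aged for seven days with compound at 30 °C before DHE staining; 100% = average MFI of all compound-treated wells on the plate with controls excluded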
MIN6 prolif – inducers of MIN6 beta-cell proliferation, primary screen, ATP luminescence, uHTS. MIN6 cells proliferation, ATPlite luminescence, 48 h; cells starved in 0.2% serum; 100% = growth in 10% serum. proliferation, % at 10 µM. 0.29% of 330,000 active;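 active = compounds whose signal lies at least 3.5 SD above the mean of all wells on their plate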;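 note: 0% = DMSO-treated cells in low-serum medium and 100% = 10% serum control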
UCH37 inh – inhibitors of human UCH37 deubiquitinase, primary screen, biochemical, Ub-AMC cleavage, fluorescence; inhibition, % (test concentration not listed); 0.33% of 330,000 active; Ubiquitin carboxyl-terminal hydrolase isozyme L5 (Homo sapiens), Q9Y5K5; purified proteasome/UCH37;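 active = mean inhibition over replicate wells above about 20%, limit read from the data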;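 note: 0% = compound-free wells with enzyme and 100% = wells lacking proteasome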
Target sequence (Q9Y5K5 whole entry, looked up): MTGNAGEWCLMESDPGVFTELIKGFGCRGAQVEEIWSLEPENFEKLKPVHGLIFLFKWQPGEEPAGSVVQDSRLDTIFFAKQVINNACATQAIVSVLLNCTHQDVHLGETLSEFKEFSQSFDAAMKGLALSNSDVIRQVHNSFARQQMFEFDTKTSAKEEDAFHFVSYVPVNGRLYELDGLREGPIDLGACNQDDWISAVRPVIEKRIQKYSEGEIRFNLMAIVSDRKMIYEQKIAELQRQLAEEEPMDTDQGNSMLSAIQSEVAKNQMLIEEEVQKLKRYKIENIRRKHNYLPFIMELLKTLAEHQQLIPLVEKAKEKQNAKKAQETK
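Material: Human UCH37 enzyme supplied as purified proteasome complex | Schedule: 30 min preincubation with enzyme, 25 min cleavage at room temperature | Detection: AMC fluorescence 355/460 nm | Measure: % inhibition of Ub-AMC cleavage fluorescence | Controls: Wells without proteasome as full block, compound-free enzyme plus substrate as uninhibited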
NR1D1 modulator – modulators of Rev-erb alpha DNA binding, primary screen, biochemical, FITC-DNA, fluorescence polarization, uHTS; Nuclear receptor subfamily 1 group D member 1 (Homo sapiens), P20393; Rev-erbα–FITC-DNA binding, 90 min; activity, % at 10 µM; 0.79% of 370,000 active;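 active = activity above about 14%, limit read from the data; passing the limit was not always enough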;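 note: 0% = DMSO wells with 35 nM protein and 100% = DMSO wells with 750 nM protein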
Rce1 inhib – yeast Rce1p protease inhibitors, primary screen, biochemical, fluorescence, cell-free homogeneous; 0.27% of 290,000 active; CAAX prenyl protease 2 (Saccharomyces cerevisiae (strain ATCC 204508 / S288c)), Q03530; yeast membranes, quenched prenylated peptide cleavage fluorescence; calls only;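 active = fall in fluorescence gain of 50% or more versus controls, with final raw signal at or below 3038400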;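 note: plate controls were neutral control wells for no effect and wells lacking membranes for full effect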
PG9 binder – binders of HIV-1 gp120 antibody PG9, primary screen, biochemical, TR-FRET. 0.43% of 360,000 active. TR-FRET gp120-PG9 antibody binding. HIV-1 gp120 / PG9 antibody interaction. inhibition, % at 6.7 µM; in the data active = inhibition above about 8.5%
Starred values were filed as active, the others as inactive; i = inactive; nt = no result shown; + = active, no number.

SMILES	Yeast superoxide	MIN6 prolif	UCH37 inh	NR1D1 modulator	Rce1 inhib	PG9 binder
COC(=O)/C=C1\S/C(=N\N=CCC(=O)OC)NC1=O	nt	nt	14	nt	nt	nt
Cn1c(C(C#N)C(=NS(=O)(=O)c2cccs2)c2ccccc2)nc2ccccc21 (centres undefined)	nt	nt	-195	nt	nt	nt
Cc1ccc(OCC(=O)Nc2ccc(S(=O)(=O)N3CCOCC3)cc2)c(Br)c1	108	0	1	1	+	2
Cc1ccc(S(=O)(=O)Cn2nnnc2C(CC(C)C)N2CCN(c3ccccc3)CC2)cc1 (centres undefined)	102	-2	0	-3	i	1
CCCSCCCNC(=O)Cn1c(=O)c2cccn2c2ccccc21	109	2	6	0	i	-1
COc1ccc(Cn2c(-c3ccc(OC)cc3)nc3c(c(=O)c4ccccc4n3C)c2=O)cc1	97	-1	7	nt	i	nt
CCOC(=O)CC(=O)CSc1nc(N)c(C#N)c(-c2ccc(F)cc2)c1C#N	104	6	-4	-5	i	0
COc1ccc(/C(O)=C2/C(=O)C(=O)N(CC3CCCO3)C2c2ccc(O)c(OC)c2)cc1 (centres undefined)	95	2	11	4	i	-4
NC(=NCc1ccc2c(c1)OCO2)NC(=O)c1ccccc1	nt	5	24*	-12	i	1
CCN(CC)C(=O)c1sc(NC(=O)c2c(OC)cccc2OC)c(C#N)c1C	105	-1	29*	4	i	-1
CCN1CCN(CCCNc2ncnc3nc[nH]c23)CC1	86	2	3	6	i	14*
Cn1nnnc1SCC(=O)Nc1ccccc1-c1ccccc1	97	-3	1	-6	i	-1
N/C(=N\N=Cc1cccs1)SC1CC(=O)N(c2ccc(Br)cc2)C1=O (centres undefined)	nt	nt	6	nt	nt	nt
Cc1nnc(C)n1N=Cc1cccc(Oc2ccccc2)c1	nt	nt	1	nt	nt	nt
COc1cc2ccccc2cc1C(=O)N(CCN(C)C)c1nc2ccc(C)cc2s1	91	-7	3	5	+	-1
CC(C)(C)S(=O)(=O)N1C[C@H]2CC/C=C\C/C(c3ccccc3)=C\2[C@@H]1CCO	nt	nt	25*	6	nt	-1
CC1(C)CC2CC(C)(CN2C(=O)COC(=O)c2cccc(O)c2)C1 (centres undefined)	107	4	1	2	nt	1
CCCC[C@H](CC(=O)c1ccccc1)[C@@H](OC(C)=O)C(=O)Oc1c(C(C)C)cccc1C(C)C	82	-6	25*	-2	nt	0
N#CC1=C(N)OC2=C(C(=O)CCC2)[C@]12C(=O)N(CC(N)=O)c1ccccc12	98	3	4	4	i	0
C(=NN(c1ccccc1)c1ccccc1)c1ccc2c(c1)OCO2	nt	nt	2	nt	nt	nt
O=[N+]([O-])c1cc(C=NO)ccc1Oc1ccccc1Cl	nt	nt	3	nt	nt	nt
Cc1ccccc1S(=O)(=O)c1cc(C#N)c(=O)[nH]c1N	115	5	nt	3	+	1
O=C(CN1CCN(c2ccccn2)CC1)Nc1ccc(Oc2ccccc2)cc1	81	-2	4	6	i	0
CS(=O)(=O)N(CC(=O)Nc1ccccc1Sc1ccccc1)c1ccc(F)cc1	104	-4	1	2	i	14*
CCn1cc(/C=C(\NC(=O)c2ccccc2F)C(=O)N2CCOCC2)c2ccccc21	91	0	10	nt	+	nt
SMILES	Yeast superoxide	MIN6 prolif	UCH37 inh	NR1D1 modulator	Rce1 inhib	PG9 binder
Cc1ccc(C)c(S(=O)(=O)Nc2cc(SCC(=O)O)c(O)c3ccccc23)c1	121	nt	23*	nt	nt	nt
COc1cc(C=NNC(=O)c2ccncc2)cc2c1OCO2	nt	nt	9	nt	nt	nt
O=C(Cc1cccc2ccccc12)NN=Cc1ccc(Sc2nc3ccccc3s2)o1	nt	nt	5	nt	nt	nt
CC(=NO)C(=NO)c1ccc(C)o1	nt	nt	-1	nt	nt	nt
CC(=NNC(=O)c1nn(C)c(C)c1Br)c1ccc(NC(=O)c2ccoc2C)cc1	nt	nt	-18	nt	nt	nt
COc1cc(/C=C2\S/C(=N/S(=O)(=O)c3ccc(C)cc3)NC2=O)c([N+](=O)[O-])cc1OC	113	-4	20*	2	i	-4
c1ccc(Nc2cccc(Nc3ccccc3)n2)cc1	87	-1	-24	4	+	1
